In ChEMBL document CHEMBL5316289, “Structure-Based Rational Design of Small α-Helical Peptides with Broad-Spectrum Activity against Multidrug-Resistant Pathogens” (J Med Chem, 2023):
Several values for one entry are separate records, joined by “and”; a condition that tells them apart may be missing. Identical values can stand only once. Activity calls are given as the source filed them. The calls are words filed in the database; no cut-off is given here. Where a SMILES comes first, the peptide text is derived from it. Bridges are numbered along the chain shown (N, C = ends). [ ]: non-standard residue; d: D form. The star is where a group is joined. X1 = CC[C@H](C)CCCCC(=O)*; dDab = NCC[C@@H](N)C(=O)O; Dab = NCC[C@H](N)C(=O)O

What was measured:
Cell membrane [1] = test: Disruption of cell membrane in methicillin resistant Staphylococcus aureus ATCC BAA 1556 assessed as increase in PI fluorescence intensity at MIC measured after 1 hrs by PI staining based flow cytometric analysis; format: subcellular
Procedure, shortened: (§1)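 Mid-log cells grown in Mueller Hinton broth, washed in 10 mM Tris pH 7.4, 10^7 CFU/mL, treated at MIC and 4× MIC for 1 h. Pelleted, washed, PI-stained for 15 min at 37 °C in the dark, then counted by flow cytometry for % PI-positive cells. PBS-treated cells as negative control, 10% Triton X-100 as positive control. Run in triplicate; two-tailed unpaired t-test.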

Cell membrane [2] = test: Disruption of cell membrane in methicillin resistant Staphylococcus aureus ATCC BAA 1556 assessed as increase in PI fluorescence intensity at 4 times of MIC measured after 1 hrs by PI staining based flow cytometric analysis; procedure, shortened: as §1
Cell membrane [3] = test: Disruption of cell membrane in Escherichia coli ATCC BAA-2452 assessed as increase in PI fluorescence intensity at 4 times of MIC measured after 1 hrs by PI staining based flow cytometric analysis; format: subcellular
Procedure, shortened: (§2)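 Mid-log E. coli ATCC BAA-2452 grown in Mueller Hinton broth, washed thrice and resuspended at 10^7 CFU/mL in 10 mM Tris pH 7.4. […] Controls: PBS (negative) and 10% Triton X-100 (positive). Triplicate; two-tailed unpaired t-test.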

Cell membrane [4] = test: Disruption of cell membrane in Escherichia coli ATCC BAA-2452 assessed as increase in PI fluorescence intensity at MIC measured after 1 hrs by PI staining based flow cytometric analysis; format: subcellular; procedure, shortened: as §2
Staphylococcus aureus [5] = test: Antibacterial activity against methicillin resistant Staphylococcus aureus ATCC BAA 1556 assessed as inhibition of bacterial growth incubated for 24 hrs by CLSI based broth microdilution method; format: functional
Escherichia coli [6] = test: Antibacterial activity against Escherichia coli ATCC 25922 assessed as inhibition of bacterial growth incubated for 24 hrs by CLSI based broth microdilution method; format: functional
Pseudomonas aeruginosa = test: Antibacterial activity against Pseudomonas aeruginosa […] assessed as inhibition of bacterial growth incubated for 24 hrs by CLSI based broth microdilution method; format: functional
Klebsiella pneumoniae = test: Antibacterial activity against Klebsiella pneumoniae ATCC BAA 1705 assessed as inhibition of bacterial growth incubated for 24 hrs by CLSI based broth microdilution method; format: functional; settings: read-out: MIC
Erythrocyte = test: Hemolytic activity in human RBC incubated for 2 hrs by spectrophotometrical analysis; format: toxicity, cell-based
Procedure, shortened: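 Human erythrocytes (4% suspension in PBS) mixed 1:1 with 2-fold serial peptide dilutions, 2 h at 37 °C without agitation. After centrifugation, supernatant hemoglobin read at 567 nm. 0% hemolysis set by PBS, 100% by 1% Triton X-100. HC50 is the concentration giving 50% hemolysis.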

Staphylococcus aureus [7] = test: Antibacterial activity against Staphylococcus aureus ATCC 29213 assessed as inhibition of bacterial growth incubated for 24 hrs by CLSI based broth microdilution method; format: functional
Staphylococcus aureus [8] = test: Antibacterial activity against methicillin resistant Staphylococcus aureus ATCC BAA 1556 assessed as fold increase in MIC incubated for 24 hrs in presence of Na+ ions by CLSI based broth microdilution method; format: functional
Procedure, shortened: (§3)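 CLSI broth microdilution. Overnight cultures diluted in cation-adjusted Mueller Hinton broth to 10^6 CFU/mL, mixed 1:1 with 2-fold serial peptide dilutions, 24 h at 37 °C. […] MIC is the lowest concentration inhibiting growth. Three independent assays in triplicate.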

Escherichia coli [9] = test: Antibacterial activity against Escherichia coli ATCC 25922 assessed as fold increase in MIC incubated for 24 hrs in presence of Na+ ions by CLSI based broth microdilution method; format: functional
Procedure, shortened: (§4)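 E. coli MICs by CLSI broth microdilution in cation-adjusted Mueller Hinton broth. […] Inoculum was 10^6 CFU/mL with 2-fold serial peptide dilutions, incubated 24 h at 37 °C. MIC is the lowest concentration inhibiting growth. Three independent assays, each in triplicate.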

Staphylococcus aureus [10] = test: Antibacterial activity against methicillin resistant Staphylococcus aureus ATCC BAA 1556 assessed as fold increase in MIC incubated for 24 hrs in presence of K+ ions by CLSI based broth microdilution method; format: functional; procedure, shortened: as §3
Staphylococcus aureus [11] = test: Antibacterial activity against methicillin resistant Staphylococcus aureus ATCC BAA 1556 assessed as fold increase in MIC incubated for 24 hrs in presence of NH4+ ions by CLSI based broth microdilution method; format: functional; procedure, shortened: as §3
Staphylococcus aureus [12] = test: Antibacterial activity against methicillin resistant Staphylococcus aureus ATCC BAA 1556 assessed as fold increase in MIC incubated for 24 hrs in presence of Ca2+ ions by CLSI based broth microdilution method; format: functional; procedure, shortened: as §3
Staphylococcus aureus [13] = test: Antibacterial activity against methicillin resistant Staphylococcus aureus ATCC BAA 1556 assessed as fold increase in MIC incubated for 24 hrs in presence of Mg2+ ions by CLSI based broth microdilution method; format: functional; procedure, shortened: as §3
Escherichia coli [14] = test: Antibacterial activity against Escherichia coli ATCC 25922 assessed as fold increase in MIC incubated for 24 hrs in presence of K+ ions by CLSI based broth microdilution method; format: functional; procedure, shortened: as §4
Escherichia coli [15] = test: Antibacterial activity against Escherichia coli ATCC 25922 assessed as fold increase in MIC incubated for 24 hrs in presence of NH4+ ions by CLSI based broth microdilution method; format: functional; procedure, shortened: as §4
Escherichia coli [16] = test: Antibacterial activity against Escherichia coli ATCC 25922 assessed as fold increase in MIC incubated for 24 hrs in presence of Ca2+ ions by CLSI based broth microdilution method; format: functional; procedure, shortened: as §4
Escherichia coli [17] = test: Antibacterial activity against Escherichia coli ATCC 25922 assessed as fold increase in MIC incubated for 24 hrs in presence of Mg2+ ions by CLSI based broth microdilution method; format: functional; procedure, shortened: as §4

| Compound | MIC (Staphylococcus aureus [5]) | MIC (Escherichia coli [6]) | MIC (Pseudomonas aeruginosa) | MIC (Klebsiella pneumoniae) | MIC (Staphylococcus aureus [7]) | also measured |
| --- | --- | --- | --- | --- | --- | --- |
| CC[C@H](C)CCCCC(=O)N[C@@H](CCN)C(=O)N[C@H](C(=O)N[C@@H](CCN)C(=O)N[C@H]1CCNC(=O)[C@H]([C@@H](C)O)NC(=O)[C@H](CCN)NC(=O)[C@H](CCN)NC(=O)[C@H](CC(C)C)NC(=O)[C@@H](Cc2ccccc2)NC(=O)[C@@H](CCN)NC1=O)[C@@H](C)O (X1-[Dab]T[Dab][Dab][dDab][dF]L[Dab][Dab]T; lactam 4-C) |  |  |  |  |  | Activity (Cell membrane [1]): inactive; Activity (Cell membrane [2]): inactive; Activity (Cell membrane [3]): inactive; Activity (Cell membrane [4]): inactive |
| Ac-KWAKKWAKWWKK-NH2 | 100 µg/mL | 100 µg/mL | 100 µg/mL | 100 µg/mL |  |  |
| Ac-RWARRWARWWRR-NH2 |  | 100 µg/mL | 100 µg/mL | > 100 µg/mL |  | HC50 (Erythrocyte): 110 ug ml-1 and 58.4 µM |
| Ac-RWIRRWIRWWR-NH2 |  | 100 µg/mL |  | 100 µg/mL |  |  |
| H-AAWRRWWRRA-NH2 | > 100 µg/mL and > 70.7 µM | > 100 µg/mL and > 70.7 µM | > 100 µg/mL | > 100 µg/mL | > 100 µg/mL and > 70.7 µM |  |
| H-ARRWWRRW-NH2 | 100 µg/mL and > 78.7 µM | > 100 µg/mL and > 78.7 µM | > 100 µg/mL | > 100 µg/mL | 100 µg/mL |  |
| H-AWWRRAWRR-NH2 | > 100 µg/mL and > 74.5 µM | > 100 µg/mL and > 74.5 µM | > 100 µg/mL | > 100 µg/mL | > 100 µg/mL and > 74.5 µM |  |
| H-KWAKKWAKWWKK-NH2 | 100 µg/mL | > 100 µg/mL and > 59.8 µM | > 100 µg/mL | > 100 µg/mL | 100 µg/mL |  |
| H-KWIKKWIKWWKK-NH2 |  |  |  |  |  | fold change (FC) (Staphylococcus aureus [8]): 2; fold change (FC) (Escherichia coli [9]): 2; fold change (FC) (Staphylococcus aureus [10]): 2; fold change (FC) (Staphylococcus aureus [11]): 2; fold change (FC) (Staphylococcus aureus [12]): 2; fold change (FC) (Staphylococcus aureus [13]): 2; fold change (FC) (Escherichia coli [14]): 2; fold change (FC) (Escherichia coli [15]): 2; fold change (FC) (Escherichia coli [16]): 2; fold change (FC) (Escherichia coli [17]): 2 |
| H-RAARRWARWWR-NH2 | 100 µg/mL | > 100 µg/mL and > 63.7 µM | > 100 µg/mL | > 100 µg/mL | 100 µg/mL |  |
| H-RAWRAWWRRA-NH2 | > 100 µg/mL and > 70.7 µM | > 100 µg/mL and > 70.7 µM | > 100 µg/mL | > 100 µg/mL | > 100 µg/mL and > 70.7 µM |  |
| H-RAWRRAWRAW-NH2 | > 100 µg/mL and > 70.7 µM | > 100 µg/mL and > 70.7 µM | > 100 µg/mL | > 100 µg/mL | > 100 µg/mL and > 70.7 µM |  |
| H-RAWRRWARAW-NH2 | > 100 µg/mL and > 70.7 µM | > 100 µg/mL and > 70.7 µM | > 100 µg/mL | > 100 µg/mL | > 100 µg/mL and > 70.7 µM |  |
| H-RAWRRWWARA-NH2 | > 100 µg/mL and > 70.7 µM | > 100 µg/mL and > 70.7 µM | > 100 µg/mL | > 100 µg/mL | > 100 µg/mL and > 70.7 µM |  |
| H-RAWRRWWRA-NH2 | > 100 µg/mL and > 74.5 µM | > 100 µg/mL and > 74.5 µM | > 100 µg/mL | > 100 µg/mL | > 100 µg/mL and > 74.5 µM |  |
| H-RAWRRWWRAA-NH2 | > 100 µg/mL and > 70.7 µM | > 100 µg/mL and > 70.7 µM | > 100 µg/mL | > 100 µg/mL | > 100 µg/mL and > 70.7 µM |  |
| H-RRWRRWW-NH2 | 100 µg/mL | > 100 µg/mL and > 83.3 µM | > 100 µg/mL | > 100 µg/mL | 100 µg/mL |  |
